{"data": "Measured values collected from several papers", "NT5E": "5'-nucleotidase (NT5E, Homo sapiens, UniProt P21589)", "XDH": "Xanthine dehydrogenase/oxidase (XDH, Bos taurus, UniProt P80457)", "Adra1b": "Alpha-1B adrenergic receptor (Adra1b, Rattus norvegicus, UniProt P15823)", "note": "Lines come from different studies, so protocols differ."}
{"Compound": "Cc1cccc(NC(=O)c2sc3nc(C)cc(C)c3c2N)n1", "target": "NT5E", "read-out": "enzyme activity", "action": "inhibitor", "tested at": "10 µM", "inhibition [%]": -21}
{"Compound": "O=C(O)CCc1nccc2c3ccccc3n(Cc3ccc(Br)c4ccccc34)c12", "target": "XDH", "read-out": "enzyme activity", "action": "inhibitor", "method": "absorbance", "tested at": "10 µM", "inhibition [%]": 16.4}
{"Compound": "CCN1/C(=C/C(C)=O)Sc2ccc(F)cc21", "target": "Adra1b", "read-out": "ligand displacement", "method": "radioligand", "tested at": "10 µM", "inhibition [%]": 4.13}
{"Compound": "O=C(O)/C=C/c1nccc2c3ccccc3n(Cc3ccc(Br)c4ccccc34)c12", "target": "XDH", "read-out": "enzyme activity", "action": "inhibitor", "method": "absorbance", "tested at": "10 µM", "inhibition [%]": 17.8}
{"Compound": "Cc1cc(O)c(-c2ccc([C@@H](C)CN(C)C)cc2)c2c1[nH]c(=O)c1sccc12", "target": "Cyclin-dependent kinase 13 (CDK13, Homo sapiens, UniProt Q14004)", "read-out": "enzyme activity", "action": "inhibitor", "tested at": "0.1 µM", "inhibition [%]": -1.62}
{"Compound": "C#Cc1cc(-c2cc(Nc3nc(N[C@@H](C)c4ccc(F)cn4)ncc3Cl)n[nH]2)ccc1C=O", "target": "Mitogen-activated protein kinase kinase kinase kinase 5 (MAP4K5, Homo sapiens, UniProt Q9Y4K4)", "read-out": "enzyme activity", "action": "inhibitor", "tested at": "0.2 µM", "inhibition [%]": 92}
{"Compound": "O=C(O[C@@H]1COC(=O)c2cc(O)c(O)c(O)c2-c2c(cc(O)c(O)c2O)C(=O)O[C@H]1[C@@H]1OC(=O)c2cc(O)c(O)c(O)c2-c2c(O)c(O)c(O)c3c2C(=O)O[C@H]1[C@@H]3O)c1cc(O)c(O)c(O)c1", "target": "XDH", "read-out": "enzyme activity", "action": "inhibitor", "tested at": "25 µg/mL", "inhibition [%]": 29.8}
{"Compound": "NC/C(=C\\F)COc1cccc(Cn2c(=S)[nH]c(=O)c3[nH]cnc32)c1", "target": "Adra1b", "read-out": "ligand displacement", "method": "radioligand", "tested at": "10 µM", "inhibition [%]": "< 50"}
{"Compound": "N#Cc1c(C(F)(F)F)cc(-c2ccccc2)nc1SCC(=O)Nc1ccccc1", "target": "NT5E", "read-out": "enzyme activity", "action": "inhibitor", "tested at": "10 µM", "inhibition [%]": 16}
{"Compound": "Oc1ncnc2[nH]ncc12", "target": "XDH", "read-out": "enzyme activity", "action": "inhibitor", "tested at": "25 µg/mL", "inhibition [%]": "> 90"}
{"Compound": "O=C(NS(=O)(=O)c1ccccc1)c1cc2ccccc2n1Cc1ccc(C2CC2)c2ccccc12", "target": "XDH", "read-out": "enzyme activity", "action": "inhibitor", "method": "absorbance", "tested at": "10 µM", "inhibition [%]": 2.49}
{"Compound": "COCCOCCOCCNC(=O)c1sc2nc(-c3ccccc3)cc(C(F)(F)F)c2c1N", "target": "NT5E", "read-out": "enzyme activity", "action": "inhibitor", "tested at": "10 µM", "inhibition [%]": -9}
